Broadly, the pKd is the negative decadic logarithm of the Kd, by convention in mol/L.

Numbering of substitutions follows the chain as printed. pKd: −log10 of the molar value. Converted amounts (≈) assume the structure as drawn. The source made the active and inactive calls. No cut-off for these calls is given here. Bounds are passed on as bounds.

The test system of test [1] is Staphylococcus aureus. Kind of test: Bactericidal activity against methicillin-sensitive Staphylococcus aureus 8325-4 at 8 times MIC measured 2 hrs post dose for 24 hrs assessed as log reduction in bacterial CFU by time kill study. Type of test: functional. An outline of the steps:
(§1)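 Exponentially growing S. aureus 8325-4 was diluted in CAMH broth to 10⁵–10⁶ CFU/mL. […] Samples taken at 2, 4 and 6 h were pelleted or diluted, then plated on TSA. Colonies were counted after 24 h at 37 °C. Points are the mean of two independent measurements.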

The subject of test [2] is Staphylococcus aureus. Kind of test: Antimicrobial effect against methicillin-sensitive Staphylococcus aureus 8325-4 assessed as changes in MIC measured after 12 incubation cycles by stepwise broth microdilution method relative to initial compound MIC. Type of test: functional, organism-based. In outline: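 Stepwise resistance selection. S. aureus 8325-4 at 10⁵ CFU/mL was inoculated into 2-fold increasing compound concentrations and incubated 24 h at 37 °C. Aliquots from the well with the highest concentration still showing growth (2-fold below MIC) seeded a new serial 2-fold dilution plate. This was repeated for multiple cycles, with MIC determined each cycle.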
On the technique in general: Broth dilution looks for growth in wells or tubes with falling amounts of substance.

The nature of test [3]: Binding affinity to Enterococcus faecalis FtsZ at 25 degC by fluorescence anisotropy assay. To be noted: read-out: Kd.
Test [4] has as its target T1, Cell division protein FtsZ (Escherichia coli K-12) (UniProt P0A9A6).
T1 sequence (whole entry): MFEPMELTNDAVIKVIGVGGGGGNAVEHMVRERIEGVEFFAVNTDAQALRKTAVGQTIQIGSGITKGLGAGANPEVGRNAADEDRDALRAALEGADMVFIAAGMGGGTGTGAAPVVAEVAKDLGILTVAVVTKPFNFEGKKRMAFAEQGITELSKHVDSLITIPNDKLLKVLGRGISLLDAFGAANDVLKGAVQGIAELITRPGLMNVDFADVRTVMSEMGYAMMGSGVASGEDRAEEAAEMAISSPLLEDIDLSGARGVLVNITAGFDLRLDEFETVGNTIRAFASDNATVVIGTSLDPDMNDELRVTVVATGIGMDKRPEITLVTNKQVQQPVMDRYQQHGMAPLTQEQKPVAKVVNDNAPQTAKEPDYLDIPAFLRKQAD
Kind of test: Stimulation of Escherichia coli FtsZ assembly at 20 ug/mL by transmission electron microscopy. An outline of the steps:
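EcFtsZ was polymerized with 20 μg/mL compound (10 μM protein, 1 mM GTP, 10 mM CaCl₂, Tris/KCl/Mg acetate buffer pH 7.4). The reaction was diluted 1:10 in polymerization buffer at room temperature and applied to glow-discharged Formvar/carbon copper grids. Grids were negatively stained 1 min with 1% phosphotungstic acid and imaged by TEM at 80 kV.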

For test [5], the system named is Staphylococcus aureus. Kind of test: Antimicrobial effect against 3x10^9 CFU/ml methicillin-sensitive Staphylococcus aureus 8325-4 at 4 to 32 times MIC assessed as incidence of colonies growth measured after 24 incubation by large inoculation approach based drug resistance detection method. It is filed as functional, organism-based. An outline of the steps: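 Inoculum count checked on nonselective plates. Incubated at 37 °C and examined after 24 h and daily thereafter. Mutation frequency = colonies on selective plates / total bacteria plated.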

Test [6] concerns the target T1, Cell division protein FtsZ (Escherichia coli K-12). Kind of test: Binding affinity to Escherichia coli FtsZ at 40 uM by fluorescence anisotropy BoGTPgammaS competition assay. An outline of the steps:
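Competition with fluorescent BoGTPγS. BoGTPγS (1 μM final) was mixed with 5 μM FtsZ and compound or unlabeled GTP at 0–40 μM. Buffer was 50 mM Tris·HCl pH 7.4, 50 mM KCl, 2 mM magnesium acetate. After 5 min at 25 °C, anisotropy was read at excitation 488 nm and emission 510 nm, in triplicate and averaged.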

The test system of test [7] is Staphylococcus aureus. Kind of test: Potency index, ratio of vancomycin to compound bactericidal effect in methicillin-sensitive Staphylococcus aureus 8325-4 at 8 times MIC by time kill study. It is filed as functional.
The subject of test [8] is Staphylococcus aureus. Briefly: Bactericidal activity against methicillin-sensitive Staphylococcus aureus 8325-4 at 8 times MIC measured within 6 hrs post dose for 24 hrs assessed as log reduction in bacterial CFU by time kill study. Type of test: functional. In outline:
as §1

The target of test [9] is Cell division protein FtsZ (Staphylococcus aureus, UniProt P0A031, G196A). Briefly: Binding affinity to Staphylococcus aureus FtsZ G196A mutant expressed in Escherichia coli BL21 (DE3) at 25 degC by fluorescence anisotropy assay. Background: In fluorescence polarisation assays a small probe gives low polarisation when free and higher when bound to something large.
The subject of a further test is Streptococcus pyogenes. Briefly: Antimicrobial activity against Streptococcus pyogenes Strep A ATCC 19615 incubated for 24 hrs by broth microdilution method. It is filed as functional. To be noted: Strep A ATCC 19615, 24 h. In outline: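 CLSI broth microdilution. Log-phase bacteria at 10⁵ CFU/mL were exposed to 2-fold serial dilutions (64 to 0.016 μg/mL) in cation-adjusted Mueller-Hinton broth, 5% defibrinated sheep blood added for Streptococcus. Incubated aerobically 24 h at 37 °C. Growth read as OD600; MIC taken as the lowest concentration giving 90% growth inhibition.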

For test [10], the system named is T2, Cell division protein FtsZ (Staphylococcus aureus), P0A031 [E185A].
T2 sequence (whole entry): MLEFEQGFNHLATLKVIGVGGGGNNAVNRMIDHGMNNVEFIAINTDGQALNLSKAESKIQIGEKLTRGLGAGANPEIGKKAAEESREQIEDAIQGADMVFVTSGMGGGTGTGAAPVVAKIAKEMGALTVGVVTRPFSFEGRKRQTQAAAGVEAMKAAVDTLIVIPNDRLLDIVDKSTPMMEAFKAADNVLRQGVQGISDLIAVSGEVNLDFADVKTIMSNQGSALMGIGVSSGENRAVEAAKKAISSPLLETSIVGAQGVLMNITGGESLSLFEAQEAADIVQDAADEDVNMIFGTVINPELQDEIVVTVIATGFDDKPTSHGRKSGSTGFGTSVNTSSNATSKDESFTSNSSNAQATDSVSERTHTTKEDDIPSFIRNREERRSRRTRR
Briefly: Binding affinity to Staphylococcus aureus FtsZ E185A mutant self-polymerization at 20 ug/mL by microtiter plate-based light scattering assay.

Test [11] relates to Staphylococcus aureus. Kind of test: microbe, parasite or virus in culture. To be noted: ATCC 33591, 24 h. Type of test: functional.
The subject of test [12] is Staphylococcus aureus. Kind of test: Potency index, ratio of erythromycin to compound bactericidal effect in methicillin-sensitive Staphylococcus aureus 8325-4 at 8 times MIC by time kill study. Type of test: functional.
Test [13] concerns T3, Cell division protein FtsZ (Staphylococcus aureus), P0A031 [I228R].
T3 sequence (whole entry): T2 sequence (whole entry) with A185E, I228R
Briefly: Binding affinity to Staphylococcus aureus FtsZ I228R mutant self-polymerization at 10 ug/mL by microtiter plate-based light scattering assay.

The test system of test [14] is T2, Cell division protein FtsZ (Staphylococcus aureus), P0A031 [E185A]. Briefly: Binding affinity to Staphylococcus aureus FtsZ E185A mutant self-polymerization at 10 ug/mL by microtiter plate-based light scattering assay.

As to `CC(C)(C)c1ccc(-c2cccc(CNC(=N)N)c2)cc1`, the FC with Staphylococcus aureus [1] is reported as 3; in the test on Staphylococcus aureus [8] it was 4. Also, the result (with Staphylococcus aureus [2]; in [4]; with Staphylococcus aureus [5]; in test [13]) was Active. Moreover, the values for the negative-log Kd (pKd) in [3] and in test [9] were 4.66 and 5.30, respectively. Moreover, the outcome in test [6], in [10] and in test [14] was inactive. Moreover, the Ratio is given as 100 with Staphylococcus aureus [7] and more than 1000 in the test on Staphylococcus aureus [12]. Moreover, the MIC in the test with Streptococcus pyogenes was determined as 2 µg/mL (≈ 7.11 µM); against Staphylococcus aureus [11], 1 µg/mL (≈ 3.55 µM).

These data come from ChEMBL document CHEMBL2176974, “A bactericidal guanidinomethyl biaryl that alters the dynamics of bacterial FtsZ polymerization” (J Med Chem, 2012).
